Screening data: PubChem BioAssay, The Scripps Research Institute Molecular Screening Center
UHRF1 binding – UHRF1 methyl-DNA binding inhibition | UHRF1 binding to methylated oligo, TR-FRET | actives 0.75% (n = 370,000) | inhibition, % at 4.4 µM | AID 687016;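 also: UHRF1 SRA domain binding a hemimethylated CpG hairpin DNA probe; 0% = median of test compound wells and 100% = reference inhibitor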
MBD2 DNA inh – MBD2-methylated oligo binding inhibition | inhibition, % at 4.4 µM | actives 0.31% (n = 370,000) | Q9UBB5 | AID 686964 | TR-FRET, MBD2 binding to methylated oligonucleotide; in the data active = inhibition above about 13%
Target sequence (Q9UBB5 whole entry, looked up): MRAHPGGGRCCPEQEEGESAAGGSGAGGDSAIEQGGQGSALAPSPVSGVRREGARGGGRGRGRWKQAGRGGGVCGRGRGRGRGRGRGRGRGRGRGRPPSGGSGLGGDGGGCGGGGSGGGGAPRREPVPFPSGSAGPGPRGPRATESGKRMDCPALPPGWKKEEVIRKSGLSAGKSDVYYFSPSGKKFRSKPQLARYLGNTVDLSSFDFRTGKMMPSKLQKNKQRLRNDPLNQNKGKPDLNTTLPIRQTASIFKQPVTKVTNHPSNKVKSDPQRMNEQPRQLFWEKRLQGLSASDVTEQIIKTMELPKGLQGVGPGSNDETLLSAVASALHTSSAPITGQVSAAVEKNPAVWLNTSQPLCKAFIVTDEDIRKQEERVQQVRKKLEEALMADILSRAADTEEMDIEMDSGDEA
HCV core dimer – HCV core protein dimerization inhibition | actives 0.33% (n = 300,000) | inhibition, % at 5 µM | TR-FRET GST/Flag-core106 dimerization, 1536-well;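 active = inhibition above the mean of all tested compounds plus 3 SD, set per screening campaign, cut at about 45% in these data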
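Material: GST/Flag-tagged HCV core106 proteins. Incubation: 4 h, 22.5 °C incubation. Read-out basis: inhibition (%) from 671 over 617 nm ratio. Measured by: TR-FRET, excitation 340 nm, emission 617 and 671 nm.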
TDP2 absorb – TDP2 (human) inhibition, absorbance primary screen. AID 720702. actives 0.34% (n = 370,000). O95551. inhibition, % at 12.8 µM. recombinant TDP2, T5PNP hydrolysis, p-nitrophenol absorbance 415 nm;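 active = inhibition above the mean of all tested compounds plus 3 SD, set per campaign, cut at about 25% in these data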;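 also: 0% = DMSO with enzyme and 100% = buffer with substrate but no TDP2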
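System: recombinant human TDP2 / Amount: 120 nM TDP2 per well / Also added: 5 mM T5PNP chromogenic substrate / Doses: 12.8 µM single point, 1% DMSO / Incubation: 2 h at 37 °C / Detection: p-Nitrophenol epi absorbance / Evaluation: % inhibition relative to enzyme-containing and enzyme-free wells / Repeats: singlicate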
LEDGF integ inh – blocks HIV-1 LEDGF/p75-dependent DNA integration. TR-FRET IN-LEDGF/p75 DNA integration, Eu/Cy5. AID 743269. actives 0.64% (n = 370,000). inhibition, % at 3.7 µM;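 active = inhibition above the screen-wide mean plus 3 SD, cut at about 13% in these data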;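 also: signal is the Cy5 over europium emission ratio at 671 and 618 nm; 0% = plate median of compound wells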
UHRF1 DNA bind – counter-screen for MBD2 inhibitors: human UHRF1 methylated DNA binding inhibitors. AID 720530. UHRF1 binding to methylated oligonucleotide, TR-FRET. actives 25% (n = 1,000). shares compounds with MBD2 DNA inh. inhibition, % at 4.4 µM;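 also: UHRF1 SRA domain binding a labeled hemimethylated CpG hairpin DNA; 0% = vehicle only and 100% = reference inhibitor with vehicle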
MBD2 DBD conf – confirmation of human MBD2-DBD methylated oligonucleotide binding inhibitors; shares compounds with MBD2 DNA inh; TR-FRET MBD2-DBD binding to methylated oligonucleotide; inhibition, % at 4.4 µM; actives 26% (n = 1,000); in the data active = inhibition above about 14%
TDP2 inh conf – confirmation of human TDP2 inhibitors; shares compounds with TDP2 absorb; recombinant human TDP2, absorbance read-out; actives 22% (n = 1,100); AID 743263; inhibition, % at 12.8 µM; in the data active = inhibition above about 25%;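 also: 0% = vehicle with enzyme and 100% = no enzyme buffer only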
IN multimer up – HIV-1 integrase multimerization activation, counter-screen; shares compounds with LEDGF integ inh; TR-FRET HIV-1 integrase multimerization, biochemical; activation, % at 7.7 µM; actives 17% (n = 2,000); AID 1053131; in the data active = activation above about 8.9%
TRFRET interf – optically interferes with TR-FRET readout in LEDGF counter-screen; 2,000 tested, under 10 active; shares compounds with LEDGF integ inh; inhibition, % at 7.7 µM; TR-FRET optical interference counterscreen, HIV-1 IN multimerization; AID 1053135;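 active = inhibition above the mean over all tested compounds plus 3 SD, which no compound reached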;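 also: 0% = integrase with antibodies and DMSO and 100% = antibodies without integrase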
LEDGF integ conf – LEDGF/p75-dependent HIV-1 integration inhibition, confirmation; actives 36% (n = 2,000); shares compounds with LEDGF integ inh; inhibition, % at 3.7 µM; TR-FRET LEDGF/p75-dependent HIV-1 integration, biochemical; in the data active = inhibition above about 14%
The depositor's hits bear a star; i = inactive; / = no result shown. A selection: hits, their analogues and other compounds. The true share with any hit is near 1.8%. Rule as the data show it, unless noted: active = inhibition above about 21%; inactive = the rest.

SMILES	UHRF1 binding	MBD2 DNA inh	HCV core dimer	TDP2 absorb	LEDGF integ inh	UHRF1 DNA bind	MBD2 DBD conf	IN multimer up	TRFRET interf	LEDGF integ conf	others
C=C(C)C(=O)Nc1cccc(C2=NOC3(C2)C[C@@H](C(N)=O)N(C(=O)C(=C)C)C3)c1 (some centres not stated)	74*	35*	-103	7	16*	73*	42*	17*	-88	30*
Nc1ccc(C(CC(=O)O)n2cccc2)cc1 (configuration not stated)	100*	43*	0	-10	65*	9	1	0	-1	4
CCOC(=O)C1=C(C(=O)OCC)C2N(Cc3ccc(C(F)(F)F)cc3)c3ccccc3[C@@]23C[C@@H](C(=O)OC)N(S(=O)(=O)c2ccc(OC)cc2)C3=N1 (some centres not stated)	1	-2	/	-10	2	/	/	/	/	/
COC(=O)C1CN(Cc2cn(Cc3ccc(F)cc3)nn2)CCS(=O)(=O)N1Cc1ccc(OC)cc1 (configuration not stated)	13	5	/	-14	5	/	/	/	/	/
CC(C)OC(=O)C1=CNCC(C)(C)c2c1[nH]c1cc(F)ccc21	-1	-5	/	5	-1	/	/	/	/	/
CCc1nc2ccc(C(=O)NCCc3ccco3)cc2nc1CC	/	/	-6	/	/	/	/	/	/	/
O=c1c2ccccc2n(Cc2ccno2)n1[C@@H](Cc1ccccc1)Cn1cc(C2CCCC2)nn1	3	8	/	0	4	/	/	/	/	/
O=C(c1ccc(C(F)(F)F)cc1)N1CCC(=O)N(C(COCc2ccc(Cl)cc2)Cc2ccccc2)CC1 (configuration not stated)	0	-2	4	-5	0	/	/	/	/	/
COc1ccc(C(c2c(C)[nH]n(-c3ccccc3)c2=O)c2c(C)[nH]n(-c3ccccc3)c2=O)cc1OC	21	16*	-3	88*	26*	1	0	4	-16	8	TDP2 inh conf=39*
COC(=O)[C@]12C[C@H](CC(=O)N3CCCC3)C(=O)N(CCC3=CCCCC3)C1=C[C@H](C(C)C)O[C@@H]2C1CC1	2	-3	/	-1	-4	/	/	/	/	/
O=c1cc2c(=O)oc3cc(O)c(O)oc3c2c(O)c1O	97*	95*	/	-2	89*	92*	109*	80*	-286	91*
O=C(Nc1cc2c(oc1=O)CCCC2=O)c1ccc(Cl)cc1	41*	16*	16	10	17*	29*	16*	7	-26	22*
C=C(C)C(=O)Nc1cccc(C2=NOC3(C2)C[C@H](C(N)=O)N(C(=O)/C=C/C)C3)c1 (some centres not stated)	82*	46*	-86	-21	26*	73*	48*	19*	-96	34*
CCCCN1C(=O)N2Cc3ccc(C)cc3C2CS1(=O)=O (configuration not stated)	1	-5	/	-6	-1	/	/	/	/	/
O=C(O)c1ccc(N/N=C/C2=C(N3CCOCC3)C(=C\c3ccccc3)/CC2)cc1	51*	19*	10	21	54*	2	6	2	-8	17*
COC(=O)C[C@@H]1CC[C@@H]2[C@H](COc3ccc(NC(=O)c4ccc(F)c(F)c4)cc3C(=O)N2C)O1	2	-2	/	-3	-2	/	/	/	/	/
CC(C)(C)c1ccc(-c2nnc(SCC(=O)Nc3ccc(S(=O)(=O)Nc4nccs4)cc3)n2-c2ccc(Cl)cc2)cc1	-1	-4	/	6	4	/	/	/	/	/
COc1ccc2c(CC(=O)OCC(=O)Nc3ccc(C)cc3)coc2c1	2	1	/	1	6	/	/	/	/	/
Cc1onc(-c2ccccc2Cl)c1C(=O)NCc1ccco1	41*	26*	57*	-6	44*	19	14*	10*	-50	30*
Cc1csc(NC(=O)CSc2sc3c(O)cc(=O)[nH]c3c2C#N)n1	79*	52*	4	8	38*	11	7	41*	-144	20*
Cc1ccc(-n2nc(C)c3c2OC(N)=C(C#N)C3c2ccoc2)cc1 (configuration not stated)	-4	-7	0	9	1	/	/	/	/	/
COC(=O)c1ccc(C)c(NC(=O)CSc2sc3c(O)cc(=O)[nH]c3c2C#N)c1	51*	14*	1	-4	14*	22*	9	20*	-98	36*
O=C(CSc1nnc(-c2ccco2)c(-c2ccco2)n1)c1ccccc1	58*	17*	45	-3	57*	19	3	4	-20	26*
C=C(C)C(=O)Nc1cccc(C2=NOC3(C2)C[C@@H](C(N)=O)N(C(=O)C2(C)CC2)C3)c1 (some centres not stated)	92*	55*	-206	1	36*	94*	79*	93*	-334	60*
CCN(CC)c1ccc(NC(=O)C2CC(=O)N(Cc3ccccc3)C2)cc1 (configuration not stated)	-4	0	-4	-12	2	/	/	/	/	/
COCCNC(=O)C1(C)CCCN(C(=O)c2ccc(C(=O)OC)cc2)C1 (configuration not stated)	20	16*	/	6	15*	-2	3	-1	4	2
O=C(NCc1ccccc1)[C@@H]1CCCN1C(=O)[C@H]1CCCN1C(=O)c1ccc(F)c(C(F)(F)F)c1	0	-5	/	-7	2	/	/	/	/	/
CC1(C)Cc2c(C#N)c(N)n(-c3ccccc3)c(=S)c2CO1	-2	3	4	8	-4	/	/	/	/	/
COC(=O)COc1ccc(C2Nc3c(Cl)ccc(C(=O)O)c3C3C=CCC32)cc1 (configuration not stated)	46*	18*	14	-8	66*	12	4	-1	5	21*
CC1CCN(C(=O)c2ccc3c(c2)OCCO3)CC1	-3	0	5	1	4	/	/	/	/	/
